Laboratory results published in paper PMC11565791 (bioRxiv, 2025).
Numbering of substitutions follows the chain as printed. Names may count otherwise. Blank lines part the entries; values can stand above or below the molecule they belong to.

Assays:
[1] = system: H3K9me3 peptide (fluoresceinated H3 1-20); assay: Fluorescence polarization, H3K9me3 tail peptide; type: binding
In short: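 Fluoresceinated H3 1–20 K9me3 or K9me0 peptide was fixed at 100 nM. Purified Swi6, unphosphorylated or CK2-phosphorylated, was titrated at 0–200 μM. Fluorescence polarization was read at ex 485 / em 528 nm; Kd derived by curve fitting.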

H3Kc9me3 mononucleosomes = assay: Fluorescence polarization, H3Kc9me3; type: binding
H3K9me3 = H3K9me3 ChIP-seq; type: cell-based, S. pombe
In short: (§1)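 Cells were grown overnight in YES at 32°C to saturation, diluted to OD 0.03 and grown to OD 1. 300×10^6 cells were fixed with 1% formaldehyde only and quenched with glycine. Chromatin was bead-beaten and sheared, then immunoprecipitated overnight at 4°C with anti-H3K9me2 or anti-H3K9me3. Reverse-crosslinked with proteinase K at 65°C. 40 bp paired-end reads; ChIP/input signal, mean of three repeats with 95% CI.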

[2] = system: spreading 'orange' reporter (mKO2); assay: Flow cytometry, MAT ΔREIII HSS 'orange' spreading reporter; type: cell-based, Schizosaccharomyces pombe; conditions: Figure 3E-J run (fully separate from Figure 1)
In short: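 Strains from −80°C stocks were revived on YES plates. Cells were grown overnight in 200 μL YES at 32°C to saturation. The next morning they were diluted 1:25 in YES into mid-log phase and analysed by flow cytometry for single-cell reporter fluorescence. Compensation and analysis followed a prior protocol.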

H3K9me2 = H3K9me2 ChIP-seq; type: cell-based, S. pombe
In short: as §1

[3] = system: genomic loci (nucleators, spreading zones, euchromatin); assay: FLAG-Swi6 ChIP-seq; type: cell-based, S. pombe; conditions: for FLAG-Swi6 accumulation at nucleation sites versus wildtype: spike-in normalized, Figure 5B
In short: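 FLAG ChIP: strains express FLAG-tagged Swi6 variants; IP with M2 anti-FLAG. pS18-pS24 ChIP: untagged strains; IP with anti-pS18-pS24 antibody; lysis buffer also contains 0.1 mM orthovanadate and 60 mM β-glycerophosphate. Both: grown to saturation in YES at 32°C, then 2 h at 18°C. 600×10^6 cells fixed with 1.5 mM EGS (30 min), then 1% formaldehyde (30 min). Drosophila spike-in added; three technical replicates; spike-in-adjusted cpm.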

heterochromatin foci = assay: Swi6-GFP live cell imaging of nuclear foci; type: cell-based, S. pombe; conditions: Figure 4E,F
In short: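 Swi6-GFP strains in a Sad1-mKO2 background were grown on YES 225 agar at 32°C for 3–5 days. Cells were then cultured in liquid YES 225 at 30°C with 250 rpm shaking to OD 0.2–0.6 before live-cell imaging.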

[4] = MAT ΔREIII HSS, mean of three repeats

- tighter binding to H3Kc9me3 nucleosome than to H3K9me3 peptide (H3Kc9me3 mononucleosomes; Kd nucleosome vs Kd tail peptide): 1.7 X
Molecule: pSwi6: Swi6 co-expressed with Casein Kinase II (CKII) in E. coli
- specificity for H3K9me3 peptide ([1]; H3K9me3 vs H3K9me0 peptide): ~ 93 X
- preference for H3K9me3 versus H3K9me2 peptides ([1]; SFigure 4C): ~ 2.2 X
- decrease in nucleosome affinity by phosphorylation, overall (pSwi6 vs unpSwi6) (H3Kc9me3 mononucleosomes; Figure 4D): 12 X
- specificity for H3K9me3 mark on nucleosomes (H3Kc9me3 mononucleosomes; H3Kc9me3 vs H3K9me0 nucleosomes): 19 X

B1: swi6^S18/24A: swi6 mutant S18A and S24A (protein, UniProt P40381 1-328, looked up, variant S18A S24A)
Chromatin-associated protein …: MKKGGVRSYRRSSTSKRAVIDDDAEPELPSMTKEAIASHKADSGSSDNEVESDHESKSSSKKLKENAKEEEGGEEEEEDEYVVEKVLKHRMARKGGGYEYLLKWEGYDDPSDNTWSSEADCSGCKQLIEAYWNEHGGRPEPSKRKRTARPKKPEAKEPSPKSRKTDEDKHDKDSNEKIEDVNEKTIKFADKSQEEFNENGPPSGQPNGHIESDNESKSPSQKESNESEDIQIAETPSNVTPKKKPSPEVPKLPDNRELTVKQVENYDSWEDLVSSIDTIERKDDGTLEIYLTWKNGAISHHPSTITNKKCPQKMLQFYESHLTFRENE
- H3K9me3 level at MAT locus (H3K9me3; [4]): much more closely mirrored Δswi6
- H3K9me2 and H3K9me3 at mei4 (H3K9me3; heterochromatin island mei4, SFigure 3A): no distinguishable differences
- spreading phenotype [2]: more severe spreading defect than the oligomerization surface mutants alone
- H3K9me2 in nucleators versus wildtype (H3K9me2; 300bp bins, SFigure 2): H3K9me2 is elevated in almost all nucleators
- H3K9me2 level at MAT locus (H3K9me2; [4]): maintained similar levels of H3K9me2 to wildtype swi6
- distance to the left of tlh2 at which H3K9me2 levels begin to drop (H3K9me2; tel IIR, relative to wildtype): ~ 6.4 kb

B2: swi6^loopX-S18/24A: double mutant of loopX and S18/24A (protein, UniProt P40381 1-328, looked up, variant S18A S24A R93A K94A)
Chromatin-associated protein …: B1 Chromatin-associated protein … with R93A, K94A
- spreading phenotype [2]: largely mimics that of swi6^S18/24A

B3: swi6^loopX: ARK loop in the CD mutant (R93A and K94A) (protein, UniProt P40381 1-328, looked up, variant R93A K94A)
Chromatin-associated protein …: B1 Chromatin-associated protein … with A18S, A24S, R93A, K94A
- spreading phenotype [2]: moderate spreading defect

B4: FLAG-Swi6^S18/24A: 3XFLAG tagged Swi6 S18/24A (protein, UniProt P40381 1-328, looked up, variant S18A S24A)
Chromatin-associated protein …: B1 Chromatin-associated protein …
modifications: 3XFLAG tag
- FLAG-Swi6 accumulation at nucleation sites versus wildtype [3]: decline in accumulation
- FLAG-Swi6 accumulation at cen I & II ([3]; versus wildtype, Figure 5E, SFigure 7A): accumulates less than wildtype within previously mapped siRNA generating centers
- FLAG-Swi6 accumulation at H3K9me2-negative loci ([3]; versus wildtype, Figure 5F,G): accumulates above wildtype at several H3K9me2 negative loci

B5: Swi6^S18/24A-GFP: C-terminally super fold-GFP tagged Swi6 S18/24A (protein, UniProt P40381 1-328, looked up, variant S18A S24A)
Chromatin-associated protein …: B1 Chromatin-associated protein …
modifications: C-terminal superfolder GFP tag
- partitioning relative to heterochromatin foci (heterochromatin foci): partition away from heterochromatin foci

B6: Swi6^6S/A -GFP: C-terminally super fold-GFP tagged Swi6 6S/A (protein, UniProt P40381 1-328, looked up, variant S18A S24A S117A S192A S212A S220A)
Chromatin-associated protein …: B1 Chromatin-associated protein … with S117A, S192A, S212A, S220A
modifications: C-terminal superfolder GFP tag
- partitioning relative to heterochromatin foci (heterochromatin foci): partition away from heterochromatin foci

B7: FLAG-Swi6^6S/A: 3XFLAG tagged Swi6 S18/24/117–220A (protein, UniProt P40381 1-328, looked up, variant S18A S24A S117A S192A S212A S220A)
Chromatin-associated protein …: B1 Chromatin-associated protein … with S117A, S192A, S212A, S220A
modifications: 3XFLAG tag
- FLAG-Swi6 accumulation at nucleation sites versus wildtype [3]: decline in accumulation
